ChEMBL document CHEMBL1153510, “Fascaplysin-inspired diindolyls as selective inhibitors of CDK4/cyclin D1” (Bioorg Med Chem, 2009)

How the values were obtained:
[1] = target: Cyclin-dependent kinase 4/cyclin D1 (Homo sapiens, UniProt P11802); experiment: (§1) Inhibition of human CDK4/ Cyclin D1 catalytic subunit expressed in Sf9 insect cells assessed as GST-RB152 fusion protein phosphorylation-associated depletion in ATP level by luminescence assay
Procedure, shortened: (§2)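 Human GST-cyclin D1 co-expressed with CDK4 in Sf-9 cells, purified on glutathione-agarose, eluted and dialysed. Substrate GST-RB152, expressed in E. coli BL21(DE3)pLysS with 4 mM IPTG induction for 4 h at 37 °C. Reaction: 2 µg GST-RB152 and 6 µM ATP in 50 µL Tris pH 7.5/MgCl2/BSA buffer with phosphatase inhibitors and DTT. Started with 200 ng enzyme, 30 min at 30 °C. Read-out Kinase-Glo luminescence of ATP depletion, giving IC50.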

[2] = target: Cyclin-dependent kinase 2 (Homo sapiens, UniProt P24941); experiment: Inhibition of human CDK2/ Cyclin A catalytic subunit expressed in Sf9 insect cells assessed as histone H1 phosphorylation-associated depletion in ATP level by luminescence assay
Procedure, shortened: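 Human GST-cyclin A co-expressed with CDK2 in Sf-9 cells, captured on glutathione-agarose, eluted with reduced glutathione, then dialysed. Reaction volume 50 µL in kinase buffer (40 mM Tris pH 7.5, 20 mM MgCl2, 0.1 mg/ml BSA) with 3 µg histone H1 and 6 µM ATP. Also contains 10 mM β-glycerophosphate, 0.1 mM NaF, 0.1 mM orthovanadate and 1 mM DTT. Started with 200 ng enzyme, run 30 min at 30 °C. Remaining ATP read by Kinase-Glo luminescence; IC50 derived from ATP depletion. Compounds from 10 mM DMSO stocks, serially diluted in kinase buffer.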

[3] = target: Cyclin-dependent kinase 4/cyclin D1 (Homo sapiens, UniProt P11802+P24385); experiment: as §1; conditions: sf9; procedure, shortened: as §2
Sequence of Cyclin-dependent kinase 4/cyclin D1 (Homo sapiens, UniProt P11802+P24385) (P11802 whole entry): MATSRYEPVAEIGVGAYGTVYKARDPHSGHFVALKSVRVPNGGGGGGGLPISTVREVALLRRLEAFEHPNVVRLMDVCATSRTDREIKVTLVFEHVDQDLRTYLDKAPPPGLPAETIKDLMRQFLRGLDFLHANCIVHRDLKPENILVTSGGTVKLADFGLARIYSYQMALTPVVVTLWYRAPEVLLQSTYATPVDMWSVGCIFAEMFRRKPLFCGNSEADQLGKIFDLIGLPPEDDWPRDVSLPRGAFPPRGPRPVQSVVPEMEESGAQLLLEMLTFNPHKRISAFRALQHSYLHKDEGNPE
Sequence of Cyclin-dependent kinase 4/cyclin D1 (Homo sapiens, UniProt P11802+P24385) (P24385 whole entry): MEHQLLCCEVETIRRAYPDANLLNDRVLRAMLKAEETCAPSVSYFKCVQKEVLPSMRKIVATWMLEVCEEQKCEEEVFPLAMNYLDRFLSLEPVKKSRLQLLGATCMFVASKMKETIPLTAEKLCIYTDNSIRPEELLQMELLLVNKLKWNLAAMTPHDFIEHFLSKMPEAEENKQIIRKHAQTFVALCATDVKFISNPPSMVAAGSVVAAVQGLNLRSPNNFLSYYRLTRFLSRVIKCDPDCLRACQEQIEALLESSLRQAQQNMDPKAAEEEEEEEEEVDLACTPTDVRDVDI

Sequence of Cyclin-dependent kinase 4/cyclin D1 (Homo sapiens, UniProt P11802) (P11802 whole entry, the tested form may be a part): as the sequence (P11802 whole entry) above
Sequence of Cyclin-dependent kinase 4/cyclin D1 (Homo sapiens, UniProt P11802) (P24385 whole entry, further chain, the tested form may be a part): as the sequence (P24385 whole entry) above

Structure (SMILES) | IC50 [1] [µM] | IC50 ([2]; read-out: IC50) [µM] | IC50 [3] | IC50 ([2]; sf9)
O=C(C(=O)N1CCc2cc(F)ccc21)c1c[nH]c2ccccc12 | 136 | 790 | – | –
Clc1ccc2c(ccn2CCc2c[nH]c3ccc(Cl)cc23)c1 | 38 | 862 | – | –
c1ccc2c(c1)CCN2CCCN1CCc2ccccc21 | – | – | ND(Insoluble) | ND(Insoluble)
c1ccc2c(c1)CCN2CCCCCCN1CCc2ccccc21 | – | – | ND(Insoluble) | ND(Insoluble)
c1ccc2c(c1)ccn2CCn1ccc2ccccc21 | 37 | 940 | – | –
c1ccc2c(c1)ccn2CCCCCCn1ccc2ccccc21 | 106 | 1210 | – | –
O=C(C(=O)N1CCc2ccccc21)c1c[nH]c2ccc(F)cc12 | 116 | 1160 | – | –
O=C(C(=O)N1CCc2ccccc21)c1c[nH]c2ccc(Cl)cc12 | 96 | 985 | – | –
O=C(C(=O)N1CCc2cc(Cl)ccc21)c1c[nH]c2ccc(Cl)cc12 | 43.5 | 915 | – | –
c1ccc2c(c1)ccn2CCc1c[nH]c2ccccc12 | > 500 | > 500 | – | –
Cc1ccc2c(ccn2CCc2c[nH]c3ccccc23)c1 | 130 | 500 | – | –
O=C(C(=O)N1CCc2ccccc21)c1c[nH]c2ccccc12 | 122 | 760 | – | –
Clc1ccc2c(ccn2CCc2c[nH]c3ccccc23)c1 | 140 | 430 | – | –
c1ccc2c(c1)CCN2CCN1CCc2ccccc21 | 66 | 1230 | – | –
Fc1ccc2[nH]cc(CCn3ccc4ccccc43)c2c1 | 50 | 200 | – | –
c1ccc2c(c1)ccn2CCCn1ccc2ccccc21 | 38 | 1070 | – | –
Fc1ccc2c(ccn2CCc2c[nH]c3ccccc23)c1 | 95 | > 500 | – | –
O=C(C(=O)N1CCc2cc(Cl)ccc21)c1c[nH]c2ccccc12 | 69.5 | 1030 | – | –
c1ccc2c(c1)ccn2CCCCn1ccc2ccccc21 | 45 | 1030 | – | –
O=C(C(=O)N1CCc2cc(F)ccc21)c1c[nH]c2ccc(F)cc12 | 48 | 816 | – | –
Cc1ccc2c(c1)CCN2C(=O)C(=O)c1c[nH]c2ccc(C)cc12 | 38 | 710 | – | –
Cc1ccc2c(ccn2CCc2c[nH]c3ccc(C)cc23)c1 | 44 | 960 | – | –
c1ccc2c(c1)ccn2CCCCCn1ccc2ccccc21 | 52 | 950 | – | –
Cc1ccc2c(c1)CCN2C(=O)C(=O)c1c[nH]c2ccccc12 | 54 | 910 | – | –
Cc1ccc2[nH]cc(C(=O)C(=O)N3CCc4ccccc43)c2c1 | 41.5 | 951 | – | –
Clc1ccc2[nH]cc(CCn3ccc4ccccc43)c2c1 | > 500 | > 500 | – | –
c1ccc2c(c1)CCN2CCCCN1CCc2ccccc21 | – | – | ND(Insoluble) | ND(Insoluble)
Fc1ccc2c(ccn2CCc2c[nH]c3ccc(F)cc23)c1 | 73 | 895 | – | –
c1ccc2c(c1)CCN2CCCCCN1CCc2ccccc21 | – | – | ND(Insoluble) | ND(Insoluble)
Cc1ccc2[nH]cc(CCn3ccc4ccccc43)c2c1 | 150 | 400 | – | –
